Screening data: PubChem BioAssay, several laboratories
NPY1 pot ag: human NPY-Y1 potentiation or agonism, primary screen; P25929; NPY-Y1 expressing cells, potentiator/agonist activation; activation, % at 3.6 µM; 220,000 compounds, 0.37% hits; in the data active means activation above about 33%, passing the limit was not always enough;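 further: cells stimulated with NPY at EC10 then isoproterenol at EC100; 0% = low agonist plus stimulus and 100% = saturating agonist plus stimulus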
Target sequence (P25929 whole entry, looked up): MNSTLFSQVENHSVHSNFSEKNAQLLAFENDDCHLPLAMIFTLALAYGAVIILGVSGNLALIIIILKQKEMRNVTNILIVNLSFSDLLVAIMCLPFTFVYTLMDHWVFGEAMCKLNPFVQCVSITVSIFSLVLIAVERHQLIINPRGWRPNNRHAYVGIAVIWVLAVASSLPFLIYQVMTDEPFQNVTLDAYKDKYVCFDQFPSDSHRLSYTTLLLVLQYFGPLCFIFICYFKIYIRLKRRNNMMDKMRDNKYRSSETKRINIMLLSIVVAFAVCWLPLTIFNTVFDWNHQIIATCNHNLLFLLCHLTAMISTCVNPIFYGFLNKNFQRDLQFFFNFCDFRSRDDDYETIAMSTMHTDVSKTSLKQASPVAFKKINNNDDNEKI
NPY-Y1 antag: blocks the human neuropeptide Y Y1 receptor; P25929; HEK293-CNG Y1 cells, membrane potential fluorescence; NPY at EC95, then isoproterenol; inhibition, % at 3.6 µM; 200,000 compounds, 1% hits;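 active means inhibition above the campaign mean inhibition of all tested compounds plus 3 SD, cut at about 20% in these data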;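 further: 0% = DMSO wells given NPY plus isoproterenol and 100% = isoproterenol alone without NPY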
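Test system: HEK293 cells co-expressing NPY Y1 receptor and cyclic-nucleotide gated channel; Also added: NPY (25 nM), isoproterenol (1 µM), Ro 20-1724 (25 µM); Compound dosing: one concentration, 3.6 µM, in 0.4% DMSO; Timing: dye 3 h, compound 60 min room temperature, stimulation 45 min; Technique: Membrane-potential fluorescent dye readout.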
NPY-Y2 PAM-ag: human NPY-Y2 potentiation or agonism, primary screen; P49146; cells expressing NPY-Y2, potentiator/agonist read-out; 220,000 compounds, 0.45% hits; AID 1359; activation, % at 3.6 µM; in the data active means activation above about 27%;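 further: cells stimulated with NPY near EC25 plus isoproterenol at EC100; 0% = vehicle plus submaximal agonist and 100% = vehicle plus saturating agonist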
RAM network inh: yeast RAM network inhibition; S. cerevisiae dse1pr::URA3 reporter, 5-FOA growth OD615, 2 d; analog-sensitive cbk1-as2 kinase mutant strain; inhibition, % at 50 µM; 190,000 compounds, 1.8% hits; AID 868;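 active means inhibition above a set limit, 3 SD over mean compound inhibition, cut at about 8.4% in these data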;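 further: 0% = DMSO-only wells with no growth and 100% = 10 µM 1-NA-PP1 full growth; inhibition rescues growth on 5-FOA so higher OD means more RAM inhibition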
WT yeast gro inh: growth inhibition of WT yeast, mitochondrial fusion screen | 190,000 compounds, 2.1% hits | inhibition, % at 10 µM | mitochondrial fusion phenotypic screen, WT strain; in the data active means inhibition above about 58%; tested in S. cerevisiae
NPY Y2 blocker: antagonists of human neuropeptide Y receptor Y2. P49146. NPY-Y2 expressing cells, antagonist mode. inhibition, % at 2.7 µM. 140,000 compounds, 0.99% hits. AID 793; in the data active means inhibition above about 17%;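 further: 0% = vehicle with agonist challenge and 100% = reference antagonist with challenge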
Active calls of the source: *; . = no result given. Compounds with a hit are over-represented: about 4.9% of the library has one in this group of screens.

SMILES | NPY1 pot ag | NPY-Y1 antag | NPY-Y2 PAM-ag | RAM network inh | WT yeast gro inh | NPY Y2 blocker
Cc1cccc(C)c1-n1nnnc1C1(Nc2ccccc2)CCCCC1 | 0 | 8 | -4 | 4 | 73* | 7
CC(=O)N1c2c(ccc3ccccc23)C(C)CC12CCCCC2 (configuration not stated) | 0 | 8 | 0 | 2 | 49 | 9
COc1nc(-c2ccccc2)ccc1-c1noc(-c2ccccc2)n1 | 5 | 2 | 0 | 11* | 1 | 1
Cc1cc(C)nc(SCC(=O)N/N=C/C=C/c2ccccc2)n1 | -30 | 0 | 3 | 3 | 10 | 5
CCN(CC)CCNC(=O)c1cn(-c2ccccc2)nc1-c1cccs1 | 27 | 6 | 0 | 1 | . | 3
CCCN(CCC)C(=O)CSc1nc2ccccc2c(=O)n1C1CCCC1 | -22 | 29* | 9 | 3 | 16 | 25*
Cc1ccc(NC(=S)NCc2ccc3[nH]c4c(c3c2)CCCC4)cc1 | 23 | -3 | 12 | 2 | 73* | -5
COc1nc(Nc2ccc([N+](=O)[O-])cc2)nc(NC2CCCCC2)n1 | -14 | 2 | 6 | 0 | 88* | .
CC1CC(C)CN(C(=O)Cn2c(=O)n(CCCCC(=O)NCc3ccco3)c(=O)c3ccccc32)C1 (configuration not stated) | -8 | 1 | 5 | 11* | -10 | -1
Cc1ccc(C)c(NC(=O)c2ccc3ccccc3n2)c1 | -15 | 8 | 0 | 10* | 24 | 13
Cc1[nH]c2ccc(F)cc2c1CCN(Cc1ccco1)C(=S)NC(C)(C)C | 5 | 1 | 13 | 4 | 67* | .
Cc1ccc(-c2nn(-c3ccccc3)cc2/C=N/n2c(-c3cccs3)n[nH]c2=S)cc1 | -11 | . | -19 | . | . | .
CC1(C)C([N+](=O)[O-])C(c2ccc(O)cc2)NC(c2ccc(O)cc2)C1[N+](=O)[O-] (configuration not stated) | 40* | 4 | 35* | 1 | 3 | 1
Cc1ccc(N(CC(=O)NCc2ccc(F)cc2)S(=O)(=O)c2cccs2)cc1 | 2 | 3 | -4 | 4 | 12 | 2
CC(C)Cn1cnc2c1c(=O)n(C)c(=O)n2C | 11 | -2 | -1 | 0 | -1 | .
COCCCN1C(=O)c2[nH]nc(-c3ccccc3O)c2C1c1ccc(Cl)cc1 (configuration not stated) | 2 | 2 | 6 | 2 | -5 | 3
O=C(NNc1cccc(Cl)n1)c1ccc(Cl)cc1Cl | 12 | 4 | -3 | 2 | 7 | -1
COc1cc(COc2ccc3c(C)c(Cc4ccccc4)c(=O)oc3c2)cc(OC)c1OC | -16 | -2 | -7 | 4 | 2 | 3
OC(COCC(F)(F)C(F)(F)C(F)(F)C(F)F)Cn1c2ccccc2c2ccccc21 (configuration not stated) | -4 | -3 | 5 | 7 | 91* | -7
CCN(CC)CCCNC(=O)c1ccc(OCC(=O)Nc2ccccc2C(F)(F)F)c(OC)c1 | 0 | -5 | -9 | 1 | -12 | .
CCCCNC(=O)c1nn2cc(Br)cnc2c1Br | -9 | 2 | -10 | 1 | 8 | .
O=C(N/N=C/c1ccccn1)c1[nH]c2ccc([N+](=O)[O-])cc2c1-c1ccccc1 | 12 | -12 | 25 | 0 | 65* | .
Cn1c(CSc2ccccc2)c(C#N)c2ccccc21 | -19 | 8 | 1 | 4 | 28 | 14
CC(C)OC(=O)c1c(NC(=O)CCC(=O)O)sc2c1CCCCC2 | 1 | -3 | 16 | 8.5* | 11 | 2
C=CCc1c(C)c(C#N)c2nc3ccccc3n2c1NCCN(C)C | 4 | -1 | -19 | 2 | 70* | 5
SMILES | NPY1 pot ag | NPY-Y1 antag | NPY-Y2 PAM-ag | RAM network inh | WT yeast gro inh | NPY Y2 blocker
COc1ccc(OC)c2[nH]c(=O)c(CCNS(=O)(=O)c3ccc(C)cc3)cc12 | -13 | 2 | 2 | 5 | 19 | 0
COc1ccc(CNC(=O)CN(Cc2ccccc2)S(=O)(=O)c2ccc(Cl)cc2)cc1 | 13 | 1 | 1 | 9.2* | 2 | 1
N=C(N)N=Nc1c(O)[nH]c2ccc(Br)cc12 | -7 | -5 | -3 | 2 | 0 | .
O=C(CCC(NC(=O)OCc1ccccc1)C(=O)OCc1ccccc1)NCC(=O)OCc1ccccc1 (configuration not stated) | 5 | 2 | -9 | 8.8* | 3 | 2
COc1cc(OC)c2c(c1)C(=O)c1cc(OC)cc(OC)c1C2=O | -5 | -7 | -12 | 3 | 87* | 2
COc1ccc(N(C(=O)c2ccco2)S(=O)(=O)c2cc(Cl)c(Cl)cc2Cl)cc1 | -8 | 3 | -18 | 2 | 59* | 4
CCCSC1=C(C#N)C2(CCCCC2)C(C#N)=C(N)N1 | 53* | -13 | 32* | 4 | 7 | .
CC(C)NC(=O)c1ccccc1NC(=O)C1COc2ccccc2O1 (configuration not stated) | -22 | 6 | 5 | 3 | 2 | -1
O=C(Nc1cccc(Cl)c1)O/N=C\c1ccncc1 | 12 | -5 | 9 | 0 | -21 | 0
Cc1cc(N2C(=O)C(O)=C(C(=O)c3ccco3)C2c2ccc(O)cc2)no1 (configuration not stated) | 2 | -3 | 8 | 1 | 2 | 2
COc1cccc(NC(=O)Nc2ccc(C(C)(C)C)cc2)c1 | 18 | -3 | 0 | 9.9* | 63* | .
Cc1nn(-c2ccccc2)c(Cl)c1C(=O)OC(C)C(=O)NC(=O)NC1CCCCC1 (configuration not stated) | -27 | 11 | -10 | 1 | 69* | 5
COC(=O)c1[nH]c2cccc(Cl)c2c1NC(=O)CN(C)C1CCCCC1 | -27 | -7 | -6 | 2 | 61* | 1
CCCC(C)NC(=O)COC(=O)c1ccccc1SCC(=O)NC(C)CCC (configuration not stated) | 12 | 1 | 8 | 1 | 7 | .
N#Cc1nc(COc2ccc(F)cc2)oc1N1CCC(Cc2ccccc2)CC1 | -69 | 32* | 5 | 9.9* | 0 | 37*
CCOc1ccccc1OCC(O)CNC (configuration not stated) | 106* | -16 | 94* | 1 | 41 | 0
CCCOc1ccc(-c2nc(-c3ccc([N+](=O)[O-])cc3)cs2)cc1 | -22 | . | -2 | . | . | .
O=C(/C=C/c1ccco1)Nc1ccccc1N1CCCCC1 | -44 | 17 | -17 | 0 | 70* | .
CCC(=O)NC(Nc1sc2c(c1C(=O)OC)CCC2)C(Cl)(Cl)Cl (configuration not stated) | 5 | -5 | 13 | 2 | 43 | 4
CN1CCN(S(=O)(=O)c2cccc(C(=O)Nc3nccs3)c2)CC1 | 10 | . | 2 | . | . | .
CN1CCN(Cc2nc3c([nH]2)c(=O)[nH]c(=O)n3C)CC1 | 9 | 2 | 3 | 1 | 3 | 2
CCOc1ccc(S(=O)(=O)N(C)c2ccc(OCC(=O)NCc3ccco3)cc2)cc1 | 3 | 2 | -4 | 9.8* | 7 | 1
